Screens from PubChem BioAssay.
A selection: hits, their analogues and other compounds. The true share with any hit is near 1.8%.
PG9 Ab binder – small molecules binding HIV-1 gp120 antibody PG9. inhibition, % at 6.7 µM. hit rate 0.43% among 360,000. TR-FRET gp120-PG9 antibody binding; in the data active means inhibition above about 8.5%
Rin1 Abl inh – inhibitors of human Rin1-Abl protein interaction. P00519+Q13671. TR-FRET Rin1/Abl binding, biochemical. inhibition, % at 7.35 µM. hit rate 0.4% among 360,000. AID 588664; in the data active means inhibition above about 5%, passing the limit was not always enough
NR1D1 modulator – Rev-erb alpha (human) modulation; hit rate 0.79% among 370,000; AID 1259318; activity, % at 10 µM; Rev-erbα–FITC-DNA binding, fluorescence polarization, 90 min; P20393;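 active means activity above about 14%, limit read from the data; passing the limit was not always enough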;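 further: 0% = DMSO wells with 35 nM protein and 100% = DMSO wells with 750 nM protein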
Target sequence (P20393 whole entry, looked up): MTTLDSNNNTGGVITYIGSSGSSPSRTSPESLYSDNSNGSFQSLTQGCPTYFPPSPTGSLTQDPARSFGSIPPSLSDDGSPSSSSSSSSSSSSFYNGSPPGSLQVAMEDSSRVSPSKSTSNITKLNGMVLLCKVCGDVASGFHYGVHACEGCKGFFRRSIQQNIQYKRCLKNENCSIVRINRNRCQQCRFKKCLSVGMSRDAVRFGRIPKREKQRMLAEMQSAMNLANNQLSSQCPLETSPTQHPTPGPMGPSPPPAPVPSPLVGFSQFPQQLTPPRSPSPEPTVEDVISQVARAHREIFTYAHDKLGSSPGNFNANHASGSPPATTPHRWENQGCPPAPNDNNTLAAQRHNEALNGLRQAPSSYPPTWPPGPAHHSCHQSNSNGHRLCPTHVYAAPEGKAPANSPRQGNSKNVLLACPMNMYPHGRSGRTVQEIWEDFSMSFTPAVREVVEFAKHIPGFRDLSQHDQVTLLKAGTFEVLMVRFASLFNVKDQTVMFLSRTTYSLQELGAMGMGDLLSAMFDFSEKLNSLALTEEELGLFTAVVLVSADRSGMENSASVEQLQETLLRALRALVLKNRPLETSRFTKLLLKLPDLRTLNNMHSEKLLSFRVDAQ
Tb MetRS inh – Trypanosoma brucei MetRS inhibition; purified T. brucei MetRS, ATP depletion, Kinase-Glo luminescence; AID 624268; hit rate 0.4% among 360,000; inhibition, % at 11.9 µM;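 active means inhibition above a per-plate cutoff of the control wells' mean inhibition plus 3 SD, cut at about 5.5% in these data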;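 further: 0% = DMSO wells median and 100% = median of wells with control inhibitor compound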
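Measured by: Kinase-Glo luciferase luminescence reporting remaining unconsumed ATP. Material: purified T. brucei MetRS enzyme. Doses: 11.9 µM compound single dose, 0.9% DMSO. Medium: HEPES buffer containing pyrophosphatase, BSA, spermine, DTT. Times: 15 min preincubation, 2 h reaction, all 25 °C. Reagent: methionine, ATP and bulk E. coli tRNA.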
Rev-erbA confirm – Rev-erb alpha (human) modulation, hit confirmation; AID 1259319; activation, % at 25 µM; shares compounds with NR1D1 modulator; Rev-erb alpha FITC-DNA binding, fluorescence polarization, 90 min; hit rate 61% among 3,000;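 active means activation at or above a set limit, or at least 3 SD above the negative control mean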;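 further: 0% = 35 nM protein with DMSO and 100% = 750 nM protein high control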
RORg DNA counter – counter-screen for Rev-erb alpha modulators: RORgamma DNA binding; shares compounds with NR1D1 modulator; AID 1259320; purified RORgamma protein-FITC-DNA binding, fluorescence polarization; IC50, µM; hit rate 8% among 910;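 active means Compounds whose fitted half-maximal concentration for disrupting protein-DNA binding is below 10 micromolar; the record names Rev-erb in its text, so the target is in doubt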
* marks the source's active call; other numbers are inactive results; i = inactive; / = no result given.

SMILES	PG9 Ab binder	Rin1 Abl inh	NR1D1 modulator	Tb MetRS inh	Rev-erbA confirm	others
COc1cccc(NS(=O)(=O)c2ccc3c(c2)CCCN3C(C)=O)c1	0.2	5.6	0.8	-1.8	/
CCC(=O)N1CCC1(C)C(=O)Nc1cnc2ccccc2c1 (configuration not stated)	0.4	0.3	17.4*	-0.3	-1.8
O=C(N[C@H](C(=O)N1CCC[C@H]1C(=O)NCCc1ccccc1Cl)C1CCCCC1)c1cccs1	0.1	/	-1.9	/	/
Cc1ccc(NC(=O)c2sc3ncnc(N4CCN(c5ccccn5)CC4)c3c2C)c(C)c1	1.3	2.3	7.7	0.0	/
O=C(NCC(c1ccccc1)c1ccccc1)[C@H](Cc1c[nH]c2ccccc12)NC1(C(=O)NC2CCCCC2)CCC1	/	/	5.4	/	/
COc1ccc(NC(=O)/C(C#N)=C\c2ccc(N3CCOCC3)o2)cc1	-20.3	-18.4	65.3*	-0.1	40.5*	RORg DNA counter=i
CCc1cc2c(=O)c(-c3cnn(-c4ccccc4)c3)c(C)oc2cc1OCC(=O)Nc1ccc(F)c(F)c1	-1.1	-2.5	30.9*	0.0	12.7
CCOC(=O)N1CCC(NC(=O)c2cc(C)c3c(C)nn(-c4ccccc4)c3n2)CC1	-1.3	3.4	18.8*	-0.8	-12.6
S=C(NCCc1ccccc1)NCc1cccc(Cl)c1	/	1.5	/	0.5	/
COc1cccc(CNC(=O)COC(=O)c2cc(Br)c(Br)s2)c1	1.1	0.5	21.4*	-0.3	18.1*
CC(C)(O/N=C(\C(=O)N[C@@H]1C(=O)N2C(C(=O)O)=C(C[n+]3ccccc3)CSC12)c1csc(N)n1)C(=O)O (some centres not stated)	/	/	1.5	/	/
C[C@]12CCC(=O)C=C1CCC1C2[C@@H](O)C[C@@]2(C)C1CC[C@]2(O)C(=O)CO (some centres not stated)	/	/	-7.4	/	/
CCc1ccccc1NC(=O)CN1CCN(C(=O)CNC(=O)c2ccc(-c3ccccc3)cc2)CC1	-2.0	0.5	-1.6	-0.1	/
CC1(C)Cc2c(sc3nc(-c4cc5ccccc5o4)n(N)c(=O)c23)CO1	0.3	-3.0	47.8*	-0.3	25.6*
O=C(CSc1nnc(-c2cccs2)n1-c1cccc(Cl)c1)c1cccc2c1OCCO2	-0.2	-1.1	79.4*	-0.1	85.1*	RORg DNA counter=>40
CC1(C(=O)NS(=O)(=O)c2cccc(Cl)c2)CCN1C(=O)CCc1cccs1 (configuration not stated)	0.9	-1.8	-2.8	0.3	/
Nc1cccc(N2C(=O)c3cccc4c(N)ccc(c34)C2=O)c1	-14.6	-29.8	79.8*	1.0	63.6*	RORg DNA counter=>40
Cc1c(CN2CCN(c3ncc(Cc4ccccc4)cn3)CC2)c(=O)n(-c2ccccc2)n1C	0.4	/	-5.8	/	/
CCOC(=O)c1sc(=NC(=O)c2ccc(S(=O)(=O)N(C)c3ccccc3)cc2)n(C)c1C	-0.6	-2.4	37.4*	-1.1	29.1*
Clc1ccc(OCc2nn3c(-c4ccccc4)nnc3s2)c(Cl)c1	0.8	-0.3	25.8*	0.4	34.8*
COc1cccc(-c2nnc(SCC(=O)Nc3cccc4ccccc34)n2Cc2ccco2)c1	/	/	1.5	/	/
CN(c1ccccc1)S(=O)(=O)c1cccc(NC(=O)CN2CCCc3ccccc32)c1	1.0	-1.6	1.3	-0.4	/
Cc1ccc(NC(=O)c2nc[nH]c2C(=O)N(C)Cc2ccccc2)cc1	0.0	2.2	-0.4	-0.1	/
N#C/C(=C\c1ccc(N2CCOCC2)o1)C(=O)Nc1ccc(O)cc1	-25.9	-23.5	43.7*	0.0	27.2*
O=c1[nH]c(CSc2nnnn2-c2ccc(Cl)cc2)nc2ccccc12	-0.1	-2.4	-1.9	2.5	/
SMILES	PG9 Ab binder	Rin1 Abl inh	NR1D1 modulator	Tb MetRS inh	Rev-erbA confirm	others
c1cncc(-c2ccc3ncnc(NCc4ccc5c(c4)OCO5)c3c2)c1	0.8	0.3	1.9	0.6	/
COC(=O)C1=C(C)N(C)C(=NCc2cc(OC)c(OC)c(OC)c2)NC1c1cccc(F)c1 (configuration not stated)	-0.2	/	-4.2	/	/
Cn1c(=O)c2c(nc(-n3ccnc3)n2C)n(C)c1=O	-0.4	4.4	3.8	0.2	/
Cc1cccc(CC(=O)NCCN2CCCCC2)c1	0.8	0.7	-2.6	-0.3	/
Cc1cccc(N2C(=O)c3cccc4c(N)ccc(c34)C2=O)c1	-7.4	-54.5	245.2*	-0.1	198.9*	RORg DNA counter=i
COc1ccccc1NC(=O)c1sc2nc3n(c(=O)c2c1C)CCC3	0.8	1.0	42.6*	-0.5	29.2*
COc1ccc(-n2nnnc2SCC(=O)c2ccc3c(c2)OCCO3)cc1	7.7	-2.6	63.2*	-0.2	64.5*
O=C(N=c1ccn(-c2nc3ccccc3nc2NS(=O)(=O)c2ccc(Cl)cc2)cc1)c1cccs1	2.3	-0.4	91.2*	-0.1	33.5*	RORg DNA counter=i
CCOC(=O)c1sc(=NC(=O)CCSc2ccccc2)n(C)c1C	-1.5	0.2	26.7*	0.5	12.8
CN(Cc1c(C(=O)N(C)Cc2ccccc2)nc2ccccn12)CC1Cc2ccccc2O1 (configuration not stated)	0.3	1.6	-1.3	-1.1	/
O=C1N/C(=C\c2ccc(N3CCOCC3)c(F)c2)C(=O)N1Cc1ccccc1	0.0	-2.4	28.3*	-1.9	-1.6
CC(=O)Nc1ccc2ccc3cccc4ccc1c2c34	-10.9	-2.8	33.0*	-0.7	28.4*
N#Cc1c(N)oc(-c2cccs2)c1-c1cccs1	3.0	-6.6	24.3*	-0.4	33.8*
COc1ccccc1NC(=O)c1sc2nc(Cc3ccccc3)cc(C(F)(F)F)c2c1N	/	-2.4	44.5*	-0.6	62.8*	RORg DNA counter=>40
CN1/C(=C/C(=O)c2ccc(Cl)cc2)Sc2cc3c(cc21)OCO3	-27.1	-4.0	-31.3	-0.3	/
Cc1ccc(NC(=O)c2ccccc2OCC(=O)Nc2ccccc2F)cc1S(=O)(=O)N(C)C	0.2	2.4	1.7	-0.7	/
CCOc1ccc(C(=O)Nc2nnc(NC(=S)Nc3ccccc3)s2)cc1	1.4	5.0	14.4	0.1	/
Cn1c(=O)c2c(SCC(=O)Nc3ccccc3F)nc(-c3ccccc3F)nc2n(C)c1=O	-0.8	2.0	26.0*	-0.2	2.8
CCOc1ccc(/C(O)=C2/C(=O)C(=O)N(c3ncccn3)C2c2ccc(C)cc2)cc1 (configuration not stated)	1.3	-2.9	2.5	0.0	/
O=[N+]([O-])c1cnc2ccccc2c1Sc1ccccc1	/	/	-4.1	/	/
Cc1nnc2c(NCCC(C)C)nc3ccccc3n12	-0.3	-1.0	23.0*	-0.7	1.4
O=C1c2cccc3c(N4CCCCC4)ccc(c23)C(=O)N1c1ccccc1O	0.9	-2.3	27.1*	-0.8	32.9*	RORg DNA counter=>40
C[C@@H]1[C@@H](O)C[C@@]2(C[C@H](O)c3ccccc3O2)O[C@H]1c1ccccc1	/	/	6.0	/	/
CCOc1ccc(-n2c(SCC(=O)Nc3ccc(S(=O)(=O)Nc4nccs4)cc3)nnc2-c2ccccc2)cc1	/	/	5.6	/	/
O=C(c1ccccc1)c1nn(-c2cccc(Cl)c2)c2nc(-c3ccccc3)cc(=O)n12	-0.5	-0.6	24.1*	-0.4	13.9
